Results reported in PubChem BioAssay AID588679 (Southern Research Specialized Biocontainment Screening …, 2011).
Activity calls are given as the source filed them.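 Rule for the calls: active = inhibition of 30% or more at any tested concentration; inactive = the rest.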

What follows are compounds tested against M17 leucyl aminopeptidase (Plasmodium falciparum 3D7) (assay: Inhibition of P. falciparum M17 aminopeptidase – biochemical, QFRET, counter-screen for PfM18AAP inhibitor project, dose response (AID 588679)). Settings: recombinant PfM17LAP, H-Leu-NHMec fluorogenic cleavage.
Outline: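 Replication: each concentration tested in triplicate; system: purified recombinant Plasmodium falciparum M17 leucine aminopeptidase; medium: Tris buffer pH 7.5 with 2 mM CoCl2, 2% DMSO; measured by: fluorescence, ex 370 nm, em 460 nm; times: 90 min reaction, room temperature; read-out basis: percent inhibition normalized to controls, IC50 from logistic fit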

IC50 [µM]	Compound
21.1	Cc1ccc(-c2nc(-c3ccc(O)c(O)c3)cs2)cc1
46.8	Oc1ccc(CCNC(c2ccccc2)c2ccccc2)cc1O
22	Oc1ccc(-c2csc(Cc3cc4ccccc4[nH]3)n2)cc1O
94	O=c1cc(CN2CCN(Cc3ccccc3)CC2)c2ccc(O)c(O)c2o1
25.3	Cc1nc(NCCc2ccc(O)c(O)c2)c2c3c(sc2n1)CCC3
37.6	CCC(C)c1ccc(N)c(O)c1 (configuration not stated)
61.8	Oc1ccc(CCNc2c3c(nc4ccccc24)CCCC3)cc1O
18	CN(CCc1ccc(O)c(O)c1)c1ccnc2ccccc12
35.3	O=c1ccc2cc(O)c(O)cc2o1
26.9	Oc1ccc(CCNc2cccc3ccccc23)cc1O
20	O=S1(=O)c2ccccc2-c2cc(-c3nc(-c4ccc(O)c(O)c4)[nH]c3-c3ccccc3)ccc21
26.6	Oc1ccc(CCNc2cncc3ccccc23)cc1O
39.7	Oc1ccc(CCNc2ccc3ccccc3c2)cc1O
37	O=C1OCCN1CCc1nc(-c2ccc(O)c(O)c2)cs1
31.4	Nc1cc(C(=O)c2ccccc2)ccc1O
23.5	CCOc1cccc(-c2nc(-c3ccc(O)c(O)c3)cs2)c1
58.6	Oc1ccc(CCN2CCc3ccccc3C2)cc1O
69.2	Cc1c(-c2ccccc2)[nH]c(-c2ccc(O)c(O)c2)[n+]1O
29.4	CC(C)(C)C(=O)OCc1nc(-c2ccc(O)c(O)c2)cs1

Same assay, conditions: recombinant PfM17LAP, H-Leu-NHMec fluorogenic cleavage; at 50 µM (top of the series)

inhibition	Compound
inactive	O=C(O)CCCCNc1c2ccccc2nc2ccccc12
inactive	O=C(O)CCCNc1c2ccccc2nc2ccccc12

Same assay, conditions: recombinant PfM17LAP, H-Leu-NHMec fluorogenic cleavage; at 100 µM (top of the series)

inhibition	Compound
inactive	COc1ccc(CCN(C)c2ccncc2)cc1OC
inactive	CCC(C)C(=O)Nc1ccccc1O (configuration not stated)
inactive	COc1ccc(CCNC2CCN(C)CC2)cc1OC
inactive	COc1ccc(CCN2CCN(C)CC2)cc1OC
inactive	COc1ccc(CC(=O)O)cc1OC
inactive	COc1ccc(CCNc2ccc3ccccc3c2)cc1OC
inactive	COc1ccc(CNc2c3ccccc3nc3ccccc23)cc1OC
inactive	COc1ccc(CCNc2cncc3ccccc23)cc1OC
inactive	COc1ccc(CCNc2c3c(nc4ccccc24)CCCC3)cc1OC
inactive	COc1ccc(CCC(=O)O)cc1OC
inactive	COc1ccc(CCNc2ccnc3ccccc23)cc1OC
inactive	COc1ccc(CCNc2c3ccccc3nc3ccccc23)cc1OC
inactive	COc1cccc(CCNc2c3ccccc3nc3ccccc23)c1
inactive	COc1ccc(-c2nc(-c3ccccc3)c(-c3ccccc3)[nH]2)cc1OC
inactive	Oc1ccc(CCCNc2c3ccccc3nc3ccccc23)cc1O
inactive	COc1ccc(CCNc2ccncc2)cc1OC
inactive	COc1ccc(CCN2CCc3ccccc3C2)cc1OC
inactive	O=C(c1ccco1)N1CCN(Cc2cc(=O)c(O)c[nH]2)CC1

inhibition	Compound
inactive	COc1ccc(CCN(C)CCc2ccccc2)cc1OC
inactive	NCCNc1c2ccccc2nc2ccccc12
inactive	COc1ccc(-c2csc(-c3ccccc3)n2)cc1OC
inactive	O=c1cc(CO)oc(CN2CCCCC2)c1O
inactive	COc1ccc(CCNc2cccc3ccccc23)cc1OC
inactive	COc1ccc(CCN(C)c2ccnc3ccccc23)cc1OC
inactive	Cc1c(OCc2ccccc2)c(=O)ccn1CCNc1c2ccccc2nc2ccccc12
inactive	CCC(C)C(=O)Nc1ccccc1N (configuration not stated)
inactive	Cc1c(O)c(=O)ccn1CCNc1c2ccccc2nc2ccccc12
inactive	NCc1cc2c3c(c(=O)oc2c(O)c1O)CCC3
inactive	Oc1ccc(CCNc2c3ccccc3nc3ccccc23)cc1
inactive	COc1cccc(-c2nc(-c3ccc(OC)c(OC)c3)cs2)c1
inactive	COc1ccc(CCCNc2c3ccccc3nc3ccccc23)cc1OC
inactive	COc1ccc(-c2csc(-c3ccccc3OC)n2)cc1OC
inactive	COc1ccc(CCNC2CCN(Cc3ccccc3)CC2)cc1OC
inactive	O=C(c1ccco1)N1CCN(Cc2cc(=O)c(O)co2)CC1
inactive	O=C1c2ccc3c4c(ccc(c24)C(=O)N1O)CC3

Compound	inhibition
COc1ccc2c(c1)C(=O)C(N)CC2 (configuration not stated)	inactive
